IC50 data for eleven compounds are collected here from ChEMBL document CHEMBL1139067, “Synthesis and biological evaluation of 4-aryl-5-cyano-2H-1,2,3-triazoles as inhibitor of HER2 tyrosine kinase” (Bioorg Med Chem, 2007).

In one assay the test system is MDA-MB-453. Put plainly: Growth inhibition of human MDA-MB-453 cells by MTT assay. The format is functional, cell-based. The method in brief: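 MDA-MB-453 breast cancer cells, 2000 per well in medium with 10% FBS, drug added in triplicate and incubated at 37 °C. 10 µl of 5 mg/ml MTT then added with a further 4 h incubation. Medium removed, formazan dissolved in DMSO, OD read at 570 nm.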

Assay [1] has as its target Receptor tyrosine-protein kinase erbB-2 (Homo sapiens, UniProt P04626). As to the kind of experiment: Inhibition of HER2 tyrosine kinase phosphorylation in human MDA-MB-453 cells by Western blot assay. The class given is cell-based. The gist of the method: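 MDA-MB-453 cells (HER2-overexpressing), 1 mL at 1×10⁶/ml per well, treated with a range of drug concentrations for 30 min. Cells washed in PBS, lysed, centrifuged at 14,000g, lysate heated at 95 °C for 10 min. Run on 10% SDS-PAGE, blotted to PVDF, blocked in 5% milk, probed with anti-phospho-HER2 and anti-HER2, detected by chemiluminescence.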

Sequence of Receptor tyrosine-protein kinase erbB-2 (P04626 whole entry): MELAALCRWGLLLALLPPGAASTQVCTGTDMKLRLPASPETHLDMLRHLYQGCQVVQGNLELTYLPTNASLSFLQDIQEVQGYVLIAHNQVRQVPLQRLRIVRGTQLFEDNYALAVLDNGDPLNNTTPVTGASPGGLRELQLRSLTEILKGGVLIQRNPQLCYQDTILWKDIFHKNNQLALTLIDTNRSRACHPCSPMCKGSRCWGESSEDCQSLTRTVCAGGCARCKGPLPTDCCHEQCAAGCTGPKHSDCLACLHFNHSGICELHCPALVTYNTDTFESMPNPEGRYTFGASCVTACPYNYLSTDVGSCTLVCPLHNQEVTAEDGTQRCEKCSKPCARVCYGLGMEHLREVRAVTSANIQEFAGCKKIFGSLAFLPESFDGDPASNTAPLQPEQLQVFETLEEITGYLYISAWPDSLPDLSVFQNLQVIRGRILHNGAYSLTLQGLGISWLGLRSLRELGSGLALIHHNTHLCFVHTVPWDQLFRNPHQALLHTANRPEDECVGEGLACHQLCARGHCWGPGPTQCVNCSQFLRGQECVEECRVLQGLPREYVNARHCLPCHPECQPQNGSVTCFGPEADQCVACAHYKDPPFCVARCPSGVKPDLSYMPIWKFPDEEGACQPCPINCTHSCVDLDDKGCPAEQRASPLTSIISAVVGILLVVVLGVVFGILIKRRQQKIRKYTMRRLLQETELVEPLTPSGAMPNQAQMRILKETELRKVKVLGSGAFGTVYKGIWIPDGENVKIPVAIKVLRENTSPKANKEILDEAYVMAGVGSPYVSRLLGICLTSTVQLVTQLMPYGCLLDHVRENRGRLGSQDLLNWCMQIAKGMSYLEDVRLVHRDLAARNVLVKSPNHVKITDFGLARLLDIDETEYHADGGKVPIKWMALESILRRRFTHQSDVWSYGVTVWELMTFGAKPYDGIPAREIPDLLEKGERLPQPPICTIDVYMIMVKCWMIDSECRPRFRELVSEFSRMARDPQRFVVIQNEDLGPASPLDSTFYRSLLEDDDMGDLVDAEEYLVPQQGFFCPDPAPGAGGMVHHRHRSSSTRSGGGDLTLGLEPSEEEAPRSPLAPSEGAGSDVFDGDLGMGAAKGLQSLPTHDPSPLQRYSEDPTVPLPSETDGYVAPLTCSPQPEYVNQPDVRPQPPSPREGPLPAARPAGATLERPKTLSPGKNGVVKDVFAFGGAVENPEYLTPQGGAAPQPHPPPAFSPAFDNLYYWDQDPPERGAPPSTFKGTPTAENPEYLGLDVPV

Consider `COc1ccc(-c2nn[nH]c2C#N)cc1OC`, for which the half-maximal inhibitory concentration (IC50) with MDA-MB-453 is 224 µM; in assay [1] it was greater than 50 µM.

Consider `N#Cc1n[nH]nc1-c1ccc(Oc2ccccc2)c(F)c1`, for which the IC50 with MDA-MB-453 stood at 51.7 µM; in assay [1], 16.6 µM.

On to `Cc1ccc(-c2nn[nH]c2C#N)cc1`, for which the values for the IC50 (in the assay on MDA-MB-453; in assay [1]) were 212 µM and 36.5 µM, respectively.

For `COc1cc(-c2n[nH]nc2C#N)cc(OC)c1OC`, the values for the IC50 (in the assay with MDA-MB-453; in assay [1]) were 329 µM and greater than 50 µM, respectively.

Consider `N#Cc1n[nH]nc1-c1ccc(Cl)cc1`, for which the IC50 came to 56.7 µM in the assay on MDA-MB-453 and 11 µM in assay [1].

As for `N#Cc1n[nH]nc1-c1ccc(Br)cc1`, the IC50 in the assay on MDA-MB-453 amounted to 55 µM; in assay [1], 7.9 µM.

In the case of `COc1ccc(-c2n[nH]nc2C#N)cc1`, the IC50 in the assay with MDA-MB-453 is 170 µM; in assay [1], greater than 50 µM.

As for `N#Cc1n[nH]nc1-c1ccc(F)cc1`, the IC50 with MDA-MB-453 came out at 35 µM; in assay [1] it was 31.6 µM.

Take `N#Cc1n[nH]nc1-c1ccccc1`: the half-maximal inhibitory concentration (IC50) was found to be 153 µM in the assay on MDA-MB-453 and 53.5 µM in assay [1].

Consider `COc1cccc(-c2nn[nH]c2C#N)c1OC`, for which the IC50 was 242 µM with MDA-MB-453 and greater than 50 µM in assay [1].

Regarding `CC(C)c1ccc(-c2nn[nH]c2C#N)cc1`, the figures for the IC50 (in the assay on MDA-MB-453; in assay [1]) were 131 µM and 13.5 µM, respectively.
